# Screens from PubChem.
# PLK1 kinase inh: inhibitors of human PLK1 kinase; inhibition, % at 10 µM; P53350; hit rate 0.53% among 97,000; recombinant PLK1 kinase, TR-FRET peptide phosphorylation; AID 619;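 active means inhibition of 50% or more in the single-concentration screen; inactive means inhibition below 50%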;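 further: 0% = DMSO max control and 100% = H-89 dihydrochloride min control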
# EphB4 antag: antagonists of human EphB4-ephrin-B2 interaction | hit rate 0.15% among 97,000 | P54760 | inhibition, % at 7 µM | EphB4 LBD / TNYL-RAW-Alexa532 peptide, fluorescence polarization;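 active means inhibition above the screen-wide mean inhibition plus 3 SD, cut at about 15% in these data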;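 further: 0% = DMSO wells and 100% = excess unlabeled TNYL-RAW peptide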
# Target sequence (P54760 whole entry, looked up, the tested form may be a part): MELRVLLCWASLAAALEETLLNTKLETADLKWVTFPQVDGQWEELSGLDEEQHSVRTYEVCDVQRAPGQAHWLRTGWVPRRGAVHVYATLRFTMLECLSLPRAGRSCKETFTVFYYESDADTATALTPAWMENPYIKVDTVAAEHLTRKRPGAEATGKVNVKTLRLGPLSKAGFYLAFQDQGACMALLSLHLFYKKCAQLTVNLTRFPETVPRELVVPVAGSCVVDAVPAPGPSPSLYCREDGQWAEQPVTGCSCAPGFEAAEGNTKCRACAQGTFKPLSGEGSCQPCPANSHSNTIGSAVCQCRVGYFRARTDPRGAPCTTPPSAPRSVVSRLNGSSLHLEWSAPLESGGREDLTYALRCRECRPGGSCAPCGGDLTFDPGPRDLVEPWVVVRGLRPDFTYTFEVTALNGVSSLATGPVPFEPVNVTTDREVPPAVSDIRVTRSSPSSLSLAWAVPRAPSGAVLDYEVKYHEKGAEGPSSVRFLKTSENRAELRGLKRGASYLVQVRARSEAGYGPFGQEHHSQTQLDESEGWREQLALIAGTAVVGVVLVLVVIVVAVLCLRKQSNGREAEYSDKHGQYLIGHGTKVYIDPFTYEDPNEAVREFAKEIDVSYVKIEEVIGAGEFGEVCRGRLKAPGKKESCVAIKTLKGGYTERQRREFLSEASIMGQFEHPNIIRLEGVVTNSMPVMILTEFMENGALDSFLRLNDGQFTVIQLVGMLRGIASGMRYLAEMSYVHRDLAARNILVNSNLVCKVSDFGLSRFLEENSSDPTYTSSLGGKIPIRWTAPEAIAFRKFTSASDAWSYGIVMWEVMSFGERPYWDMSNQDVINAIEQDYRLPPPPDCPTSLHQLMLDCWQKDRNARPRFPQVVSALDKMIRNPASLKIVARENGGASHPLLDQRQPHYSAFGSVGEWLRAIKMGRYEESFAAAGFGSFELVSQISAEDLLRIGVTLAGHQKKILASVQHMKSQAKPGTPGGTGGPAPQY
# PLK1 PBD inh: blocks phosphopeptide binding to human Plk1 polo box domain; P53350; Plk1 PBD phosphopeptide binding, fluorescence polarization; inhibition, %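 (tested at about 20 µM)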; hit rate 0.13% among 97,000; AID 693; in the data active means inhibition above about 34%, passing the limit was not always enough
# Rev-RRE block: disrupts HIV-1 Rev binding to RRE RNA | P05866 | Rev peptide-RRE RNA binding, FRET | inhibition, % at 8 µM | hit rate 0.79% among 97,000 | AID 704;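 active means inhibition above the screen-wide mean plus 3 SD, cut at about 35% in these data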;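 further: 0% = median DMSO wells and 100% = median Neomycin B control wells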
#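 Test system: Cy5-tagged RRE RNA duplex with fluorescein-tagged Rev peptide; Probe or stimulus: labelled Rev peptide; Schedule: 5 min preincubation and 15 min binding, 25 °C; Signal: FRET fluorescence readout; Evaluation: % inhibition from 671/540 nm acceptor-to-donor ratio, scaled between controls; Control set: DMSO and neomycin B.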
# FAK inh: FAK (human) kinase inhibition; hit rate 0.84% among 97,000; biochemical FAK kinase activity assay; Q05397; inhibition, %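 (tested at 7 µM)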; in the data active means inhibition above about 19%;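 further: 0% = DMSO and 100% = reference compound high control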
# Cav3 T inh: inhibitors of human Cav3.2 T-type calcium channel; AID 449739; O95180; Cav3.2-expressing cells, Fluo-4 calcium fluorescence FDSS; active compounds read low; hit rate 4% among 100,000; B-score at 10 µM;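 active means single-dose well whose peak fluorescence ratio is a statistical outlier from its plate by either plate-standardised score or position-corrected B-score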
# An asterisk follows results filed as active; · = not tested or not shown; [ ] = dose if it differs, or a comment. Sampled rows, rich in hits. Any-hit rate of the full collection: about 5.3%.
SMILES,PLK1 kinase inh,EphB4 antag,PLK1 PBD inh,Rev-RRE block,FAK inh,Cav3 T inh
Cc1c(C(=O)O)c(-c2ccccc2)nn1-c1ccccc1,-0.2,-8.0,-18.9,1.6,-4.9,-4.35*
CCn1c(C)c(C(C)=O)c(N2CCN(c3ccccn3)CC2)nc1=S,-10.0,-4.5,12.2,-0.3,0.5,-0.337
Clc1ccc(CNCCC2=CCCCC2)cc1,-7.4,0.7,-3.1,-6.5,-1.2,-1.83
CCC(C)C(NC(=O)C1CCC(C)CC1)C(=O)NC1CCN(Cc2ccccc2)CC1 (centres undefined),·,·,·,·,·,1.82
C=C1CCN([C@@H](C)C(=O)NCc2ccc(Cl)cc2)S(=O)(=O)c2ccccc21,·,·,·,·,·,-0.85
Cc1ccc(-c2nc3ccccn3c2NCc2ccc3c(c2)OCO3)cc1,-19.4,6.4,-12.7,9.4,-5.5,-4.41*
CCNS(=O)(=O)c1ccc(S(=O)(=O)N(Cc2ccccn2)C2CCCCC2)cc1,-12.7,-6.8,-4.8,11.6,-2.4,-0.814
O=C1CC(c2ccc(F)cc2)CC(O)=C1C=NCCN1CCN(C(=O)Nc2ccccc2)CC1 (centres undefined),-6.2,-3.8,8.5,1.8,0.1,-4.19*
COc1cc(OC)cc(C(=O)N(Cc2nc(-c3cccc(C)c3)no2)C(C)C)c1,-4.9,2.5,0.5,6.8,2.1,-6.71*
O=C(Cc1cccc2ccccc12)N1CCCc2ccccc21,-4.5,6.6,4.5,3.3,-3.1,-4.49*
CN(C)c1ccc(/C=C/c2cc[n+]([O-])cc2)cc1,-12.9,4.4,-50.0,120.5*[fluorescence artefact?],1.6,·
CC(=O)Nc1nonc1NC(=O)c1ccc(C(C)(C)C)cc1,-12.3,1.5,16.6,4.3,-1.3,-0.329
CCN(CC)c1ccc(C=Nc2ccc(N(C)C)cc2)c(O)c1,-8.1,2.4,-39.9,81.3*[fluorescence artefact?],7.3,-1.02
CCCCNC(=O)C1CC(=O)N(c2ccc(OC)cc2)C1c1ccc(OC)cc1 (centres undefined),-9.9,-3.0,14.3,-2.6,-0.9,0.134
Cc1ccc(N(CC(=O)N/N=C/c2cc(C)n(-c3ccccc3)c2C)S(C)(=O)=O)c(C)c1,-18.8,1.9,-12.8,4.5,-2.6,-6.66*
CCCCCCc1cc2cc(-c3nnc(-c4cc(OC)c(OC)c(OC)c4)o3)c(=O)oc2cc1O,-10.9,-2.3,-149.3,134.9*[fluorescence artefact?],1.0,-3.25
COc1cc(/C=C/C(=O)NNc2c(F)c(F)cc(F)c2F)ccc1OC(F)F,-4.8,2.3,13.7,19.3,0.8,-4.34*
COc1ccccc1NC(=O)c1csc(-n2nc(C)cc2C(F)(F)F)n1,-13.9,13.7,-2.2,4.1,-1.3,1.21
CCc1ccc(/C=C/C(=O)C2C(=O)c3ccccc3C2=O)cc1,-8.2,-3.5,-5.7,5.1,1.7,-3.79*
Cc1cccc(-n2nnc(C(=O)NC3CCCc4ccccc43)c2N)c1 (centres undefined),-1.9,-10.3,26.6,13.6,0.4,-6.65*
Cc1ccc(NCc2nnc(SCc3ccc(C#N)cc3)n2Cc2ccco2)c(C)c1,-8.4,1.8,7.8,3.8,2.6,-6.45*
CCCCCCCCS(=O)c1sc2nc3c(cc2c1N)CCCC3 (centres undefined),-3.2,-3.7,18.2,0.4,3.5,-4.8*
Cc1cc(/C=N/NC(=O)Cn2c3ccccc3c(=O)c3ccccc32)c(C)n1-c1ccccc1,4.0,-8.3,-3.9,0.8,-2.8,·
C[C@@H]1NC(=O)c2cc([N+](=O)[O-])cc(I)c2OCC[C@@H](C(=O)NC(CC(=O)O)C(N)=O)NC(=O)[C@H](CC(N)=O)NC1=O (some centres undefined),·,·,·,·,·,-0.393
Cc1csc(NC(=O)c2sc3nc(-c4cccs4)ccc3c2N)n1,-16.1,-4.7,-43.3,101.6*[fluorescence artefact?],0.3,-5.44*
SMILES,PLK1 kinase inh,EphB4 antag,PLK1 PBD inh,Rev-RRE block,FAK inh,Cav3 T inh
COc1ccc(C2=NNC(c3cccs3)=Nc3ccc(OC)cc32)cc1,-0.5,3.7,-5.7,19.3,-0.7,-2.13
C=CCn1c(C)cc(C(=O)CSc2n[nH]c(N)n2)c1C,-12.3,0.2,18.1,1.1,0.4,-0.0952
CCC(C)[C@H]1CN=C(N)N1CCc1cccc(F)c1 (some centres undefined),·,·,·,·,·,-0.753
CCOC(=O)c1c(NC(=O)CSc2nnnn2C)sc(C)c1-c1ccc(C)cc1,·,·,·,·,·,-4.46*
Cc1nc(-c2ccccc2)sc1C1(C)CC(c2cccc([N+](=O)[O-])c2)=NO1 (centres undefined),·,·,·,·,·,0.0805
O=C(CSc1nc2ccccc2o1)Nc1ccc(N2CCOCC2)c(Cl)c1,8.1,-2.5,8.4,4.8,4.0,-3.76*
CC(C)CN(CC(C)C)S(=O)(=O)c1cc([N+](=O)[O-])ccc1N1CCCCCC1,6.3,-4.7,3.7,19.1,-0.2,-5.2*
COC(C/C=C\[C@@H](O)COCc1ccccc1)OC,·,·,·,·,·,-0.0908
CSc1cccc(NC(=O)CN(c2ccc(C)cc2C)S(C)(=O)=O)c1,-7.1,8.4,-15.7,12.0,10.8,-7.93*
CCOC(=O)[C@@H]1CCNC[C@@H]1c1ccccc1,-9.3,-6.8,3.9,141.4*[fluorescence artefact?],-3.6,0.79
COc1ccccc1N(C(=O)NCc1ccccc1)C1=NCC(C)S1 (centres undefined),10.4,6.4,11.2,8.8,-6.6,-4.69*
CCOC(=O)C1=C(O)/C(=C\c2ccc(CNC(=O)C(=O)Nc3ccccc3)o2)N=C1C,-7.0,3.2,-24.6,10.6,6.2,-0.954
Cc1ccc(-c2cc(-c3ccccc3[N+](=O)[O-])[nH]n2)c(O)c1,-4.2,-4.3,-16.8,11.6,1.1,·
CC(C)c1ccc(N(CC(=O)Nc2ccc(S(=O)(=O)N3CCOCC3)cc2)S(C)(=O)=O)cc1,7.4,-2.6,-7.7,6.0,-0.6,-7.91*
CCOc1ccc(N(CC(=O)N2CC=C(c3ccccc3)CC2)S(=O)(=O)c2c(C)noc2C)cc1,-15.8,-3.0,-7.3,-1.8,2.2,-4.82*
CCOc1cc(S(=O)(=O)NCc2ccccn2)ccc1Cl,-11.8,-4.9,2.2,-1.1,1.0,0.869
COc1cccc(NC(=O)N2CCN(c3cccc(C)c3C)CC2)c1,-7.4,2.2,-10.7,12.0,-2.6,-7*
CC(C)CC1NC(=O)N(CC(=O)N2CCN(S(=O)(=O)c3ccccc3)CC2)C1=O (centres undefined),-9.1,-0.2,6.0,-1.3,-2.0,-0.0255
COCCOC(=O)c1c(C)oc2ccc(NS(=O)(=O)c3ccc(C(=O)O)cc3)cc12,·,·,·,·,·,-0.0282
CCC(=O)OCc1c(C(F)(F)F)nn(C)c1Sc1ccc(Cl)cc1,-9.2,3.2,-14.7,16.5,-8.8,-3.04
CCOc1cc(/C=C(/C#N)C(=O)Nc2ccc(O)cc2)cc(Br)c1O,-5.8,-2.8,-113.1,117.4*[fluorescence artefact?],-6.8,-7.94*
COc1cc(NC(=O)CSc2nc3ccccc3cc2Cc2ccccc2)cc(OC)c1,-9.3,-1.6,-3.4,17.4,-0.5,-3
